ChEMBL document CHEMBL1132624, “Guanidine derivatives as combined thromboxane A2 receptor antagonists and synthase inhibitors” (J Med Chem, 1999)

Assays:
[1] = organism: Homo sapiens; assay: In vitro activity expressed as EC50 for inhibition of collagen induced platelet aggregation.; assay type: functional
[2] = molecular target: T1, Thromboxane A2 receptor (Homo sapiens, UniProt P21731); assay: In vitro activity on thromboxane A2 receptor antagonism in gel filtered human platelets.; assay type: functional
T1 sequence (P21731 whole entry): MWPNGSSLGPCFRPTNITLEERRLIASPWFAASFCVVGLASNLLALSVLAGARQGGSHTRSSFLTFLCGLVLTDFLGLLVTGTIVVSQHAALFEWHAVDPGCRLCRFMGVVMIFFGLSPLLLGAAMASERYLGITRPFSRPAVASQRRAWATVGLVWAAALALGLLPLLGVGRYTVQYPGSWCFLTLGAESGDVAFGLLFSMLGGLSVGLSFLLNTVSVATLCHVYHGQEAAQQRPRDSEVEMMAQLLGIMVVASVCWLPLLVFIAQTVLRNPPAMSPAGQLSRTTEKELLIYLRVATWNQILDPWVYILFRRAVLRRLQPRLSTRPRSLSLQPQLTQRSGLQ
How it was run: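 Human gel-filtered platelets; competitive displacement of the high-affinity radioligand ³H-SQ 29,548 from the PGH2/TXA2 receptor; IC50 from displacement. Run at least in duplicate.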

[3] = molecular target: T2, Thromboxane-A synthase (Homo sapiens, UniProt P24557); assay: In vitro activity on thromboxane A2 synthase inhibition in gel filtered human platelets.
T2 sequence (P24557 whole entry): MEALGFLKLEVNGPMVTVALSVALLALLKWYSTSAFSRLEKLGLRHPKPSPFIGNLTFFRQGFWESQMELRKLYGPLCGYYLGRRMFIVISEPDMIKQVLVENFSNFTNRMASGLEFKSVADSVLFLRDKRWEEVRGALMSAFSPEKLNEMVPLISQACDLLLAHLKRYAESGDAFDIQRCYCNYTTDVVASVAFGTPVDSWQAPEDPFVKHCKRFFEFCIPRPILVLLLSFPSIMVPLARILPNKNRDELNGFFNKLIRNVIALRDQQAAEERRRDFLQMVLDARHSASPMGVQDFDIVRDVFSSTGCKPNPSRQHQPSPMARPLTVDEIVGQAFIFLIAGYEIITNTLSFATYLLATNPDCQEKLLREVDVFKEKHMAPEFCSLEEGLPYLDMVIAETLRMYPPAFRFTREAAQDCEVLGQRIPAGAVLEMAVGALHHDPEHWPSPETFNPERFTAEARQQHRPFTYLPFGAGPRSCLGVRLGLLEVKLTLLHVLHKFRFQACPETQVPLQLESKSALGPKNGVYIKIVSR

Compound	EC50 [1]	IC50 [2]	IC50 [3]
CC(C)(C)/N=C(\NC#N)Nc1cccc(/C(=N/OCCCCC(=O)O)c2cccnc2)c1	17000 nM	510 nM	230 nM
CC(C)(C)/N=C(\NC#N)Nc1cccc(/C(=C\CCC(=O)O)c2cccnc2)c1	13000 nM	81 nM	400 nM
CC(C)(C)Nc1c(Nc2cccc(/C(=C\CCCC(=O)O)c3cccnc3)c2)c(=O)c1=O	59000 nM	830 nM	230 nM
O=C(O)CCC/C=C(/c1cccnc1)c1cccc(N/C(=N\C2CCCC2)NC(=O)c2ccccc2)c1	16000 nM	110 nM	4 nM
O=C(O)CCC/C=C(/c1cccnc1)c1cccc(N/C(=C/[N+](=O)[O-])NC2CCCCC2)c1	15000 nM	440 nM	310 nM
CC(C)(C)/N=C(\NC#N)Nc1cccc(/C(=C\CCCCC(=O)O)c2cccnc2)c1	3700 nM	330 nM	6 nM
CC(C)(C)NC(=O)Nc1cccc(/C(=C\CCCC(=O)O)c2cccnc2)c1	9000 nM	1300 nM	40 nM
N#CN/C(=N/C1CC1)Nc1ccc(/C(=C\CCCC(=O)O)c2cccnc2)cc1	42000 nM	21000 nM	3900 nM
N/C(=N/C1CCCC1)Nc1cccc(/C(=C\CCCC(=O)O)c2cccnc2)c1	21000 nM	1700 nM	3900 nM
CN(C)CC/N=C(/NC#N)Nc1cccc(/C(=C\CCCC(=O)O)c2cccnc2)c1	6800 nM	1000 nM	2900 nM
CC(C)(C)/N=C(\Nc1cccc(/C(=C\CCCC(=O)O)c2cccnc2)c1)NS(=O)(=O)c1ccccc1	3300 nM		3 nM
CC(C)(C)/N=C(\NC#N)Nc1cccc(/C(=N\OCCCCC(=O)O)c2cccnc2)c1	5200 nM	310 nM	5 nM
CC(C)C/N=C(/NC(N)=O)Nc1cccc(/C(=C\CCCC(=O)O)c2cccnc2)c1	12000 nM	610 nM	200 nM
N#CN/C(=N/C1CCCCC1)Nc1ccc(/C(=C\CCCC(=O)O)c2cccnc2)cc1	31000 nM		
CC(C)(C)/N=C(\Nc1cccc(/C(=C\CCCC(=O)O)c2cccnc2)c1)NS(C)(=O)=O	6100 nM	330 nM	25 nM
N#CN/C(=N/C1CCCCC1)Nc1cccc(/C(=C\CCCC(=O)O)c2cccnc2)c1	5800 nM	47 nM	3 nM
N#CN/C(=N/Cc1cccnc1)Nc1cccc(/C(=C\CCCC(=O)O)c2cccnc2)c1	6900 nM	130 nM	320 nM
CC(C)C/N=C(\Nc1cccc(/C(=C\CCCC(=O)O)c2cccnc2)c1)Nc1nn[nH]n1	22000 nM	300 nM	930 nM
CC(C)(C)/N=C(\NC#N)Nc1cccc(/C(=C/CCCC(=O)O)c2cccnc2)c1	48000 nM	2600 nM	

Compounds with a lower EC50 [1], results first:

EC50 [1]	IC50 [2]	IC50 [3]	Compound
2000 nM	38 nM	22 nM	CC(C)(C)/N=C(/S)Nc1cccc(/C(=C\CCCC(=O)O)c2cccnc2)c1
1700 nM	77 nM	5 nM	CC(C)(C)/N=C(\NC#N)Nc1cccc(/C(=C\CCCCCC(=O)O)c2cccnc2)c1
1600 nM	32 nM	11 nM	N#CN/C(=N/Cc1ccccc1)Nc1cccc(/C(=C\CCCC(=O)O)c2cccnc2)c1
1000 nM	120 nM	26 nM	CN(C)/C(=N/c1cccc(/C(=C\CCCC(=O)O)c2cccnc2)c1)NC#N
1000 nM	35 nM	430 nM	N#CN/C(N)=N\c1cccc(/C(=C\CCCC(=O)O)c2cccnc2)c1
690 nM			CC(C)CC/N=C(/NC#N)Nc1cccc(/C(=C\CCCC(=O)O)c2cccnc2)c1
500 nM			N#CN/C(=N/C1CCCC1)Nc1cccc(/C(=C\CCCC(=O)O)c2cccnc2)c1
500 nM	83 nM	3 nM	N#CN/C(=N/C12CC3CC(CC(C3)C1)C2)Nc1cccc(/C(=C\CCCC(=O)O)c2cccnc2)c1
460 nM	16 nM	250 nM	C/N=C(/NC#N)Nc1cccc(/C(=C\CCCC(=O)O)c2cccnc2)c1
350 nM		25 nM	CC(C)C/N=C(/NC#N)Nc1cccc(/C(=C\CCCC(=O)O)c2cccnc2)c1
310 nM			CC(C)(C)N/C(=N\C#N)Nc1cccc(/C(=C\CCCC(=O)O)c2cccnc2)c1 [TERBOGREL]
120 nM	3 nM		CC(C)(C)NC(Nc1cccc(/C(=C\CCCC(=O)O)c2cccnc2)c1)=C(C#N)C#N
